These results are taken from ChEMBL document CHEMBL2390820, “3-Biphenylimidazo[1,2-a]pyridines or [1,2-b]pyridazines and analogues, novel Flaviviridae inhibitors” (Eur J Med Chem, 2013).

The structures appear in SMILES notation. ≈ marks a conversion by molar mass, not a printed value.

Data set [1] is described as follows: Selectivity index, ratio of CC50 for Huh5-2 cells to EC50 for HCV genotype 1b infected in Huh5-2 cells. The arrangement: species or system Huh-5-2. Put shortly: (§1)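 Selectivity index is the ratio of CC50 from the 3-day MTS/PMS proliferation assay to EC50 in the same cell line. For Huh 5-2 the EC50 is from the luciferase replicon assay; for MDBK it is from the MTS CPE assay.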

Another data set has as its system Hepatitis C virus. The experiment in a line: Antiviral activity against HCV genotype 1b infected in Huh5-2 cells assessed as inhibition of viral replication after 4 days by luciferase reporter gene assay. Format: functional, organism-based, Hepacivirus hominis, Huh-5-2. The following applies: Hepatitis C virus, genotype 1b, Huh-5-2, 96 h. Put shortly: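 Huh 5-2 cells carrying the HCV subgenomic luciferase replicon were seeded at 5 × 10³/well with compound and incubated 4 days at 37 °C. Medium was removed and luciferase activity quantified. EC50 is the minimum concentration reducing replicon-driven luciferase signal by 50%.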
(In general: A reporter such as luciferase makes a cellular process visible.)

A short description of data set [2]: Cytotoxicity against human Huh5-2 cells assessed as growth inhibition after 3 days by MTS assay. Format: cell-based, Huh-5-2. In short, it runs like this:
(§2)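 MDBK or Huh 5-2 cells were seeded at 5 × 10³/well in MEM-FCS, with serial compound dilutions added 24 h later. Cells proliferated 3 days at 37 °C, then metabolic activity was read by MTS/PMS. CC50 is the concentration inhibiting proliferation of exponentially growing cells by 50%, by linear interpolation.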

A short description of data set [3]: Selectivity index, ratio of CC50 for MDBK cells to EC50 for BVDV NADL infected in MDBK cells. Put shortly: as §1
A short description of data set [4]: Cytotoxicity against MDBK cells assessed as growth inhibition after 3 days by MTS assay. The class given is cell-based, Bos taurus. The following applies: cattle. In short, it runs like this:
as §2
(In general: Tetrazolium dyes change colour on reduction, which living cells bring about.)

The nature of data set [5]: Antiviral activity against BVDV NADL infected in MDBK cells assessed as inhibition of virus-induced cytopathic effect formation after 5 days by MTS assay. The following applies: Bovine viral diarrhea virus isolates and strains, 120 h. The class given is functional, cell-based, Bovine viral diarrhea virus 1-NADL. In short, it runs like this: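 MDBK cells were seeded at 5 × 10³/well in MEM-FCS and held 24 h at 37 °C, 5% CO₂. Medium was replaced with 5-fold serial compound dilutions, then BVDV inoculum was added at MOI 2. CPE was read by MTS as OD at 490 nm. EC50 is the concentration giving 50% protection against virus-induced CPE, by linear interpolation.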

By EC50 is commonly meant the concentration giving half of the maximal effect. One may read the CC50 as the concentration at which the toxic effect on the cells reaches its halfway point.

Take `Fc1ccc(-c2nc3ccccn3c2-c2cccc(-c3ccco3)c2)cc1`: the “Ratio CC50/EC50” value in data set [1] is recorded as 1.9. Besides, in the data set with Hepatitis C virus, the EC50 was found to be 12.8 µg/mL (≈ 36.1 µM). Besides, in data set [2], the CC50 at 72 h is 24.7 µg/mL (≈ 69.7 µM).

For `COc1ccccc1-c1nc2ccc(-c3ccsc3)nn2c1-c1cccc(-c2ccco2)c1`, the “Ratio CC50/EC50” value in data set [1] is listed as 3.6. Moreover, in the data set with Hepatitis C virus, the EC50 came out at 15.1 µg/mL (≈ 33.6 µM). For the same molecule, the CC50 at 72 h in data set [2] amounted to 54.3 µg/mL (≈ 121 µM).

As to `Fc1ccc(-c2nc3ccccn3c2-c2cccc(-c3cc4ccccc4o3)c2)cc1`, in data set [1], the “Ratio CC50/EC50” value was 2. In the data set with Hepatitis C virus, the EC50 was 28 µg/mL (≈ 69.2 µM). The CC50 at 72 h in data set [2] came to 54.9 µg/mL (≈ 136 µM).

For `Fc1ccc(-c2nc3ccc(N4CCOCC4)nn3c2-c2cccc(-c3ccccc3)c2)cc1`, the half-maximal cytotoxic concentration (CC50) at 72 h in data set [2] was found to be 11.1 µg/mL (≈ 24.6 µM); in data set [4] it was 12 µg/mL (≈ 26.6 µM). In data set [3], the “Ratio CC50/EC50” value is listed as 3. For the same molecule, the EC50 in data set [5] is 4 µg/mL (≈ 8.88 µM).

As to `CC(C)(C)c1nc2ccc(-c3ccsc3)nn2c1-c1cccc(-c2ccccc2O)c1`, in data set [1], the “Ratio CC50/EC50” value stood at 2.5. The EC50 is 30.1 µg/mL (≈ 70.7 µM) in the data set on Hepatitis C virus and above 100 µg/mL in data set [5]. The half-maximal cytotoxic concentration (CC50) at 72 h in data set [2] was 75.3 µg/mL (≈ 177 µM); in data set [4], above 100 µg/mL.

In the case of `CN1CCN(c2ccc3nc(-c4ccc(F)cc4)c(-c4ccc(-c5ccccc5)cc4)n3n2)CC1`, the CC50 at 72 h is 45.3 µg/mL (≈ 97.7 µM) in data set [2] and above 50 µg/mL in data set [4]. Besides, the “Ratio CC50/EC50” value in data set [3] is reported as above 1. Besides, the EC50 in data set [5] was above 50 µg/mL.

`Fc1ccc(-c2nc3ccccn3c2-c2ccc(-c3ccccc3)cc2)cc1`: the EC50 in the data set with Hepatitis C virus is 2.64 µg/mL (≈ 7.24 µM). In addition, the half-maximal cytotoxic concentration (CC50) at 72 h in data set [2] came to 36 µg/mL (≈ 98.8 µM).

On to `COc1ccccc1-c1nc2ccc(-c3ccsc3)nn2c1-c1cccc(-c2ccc(O)cc2)c1`, for which the “Ratio CC50/EC50” value in data set [1] was found to be 9.2. Further, the figures for the half-maximal effective concentration (EC50) (with Hepatitis C virus; in data set [5]) were 2.4 µg/mL (≈ 5.05 µM) and above 100 µg/mL, respectively. For the same molecule, the CC50 at 72 h in data set [2] was 22.1 µg/mL (≈ 46.5 µM); in data set [4], above 100 µg/mL.

Regarding `Fc1ccc(-c2nc3ccc(-c4ccccc4)cn3c2-c2ccc(-c3ccccc3)cc2)cc1`, in data set [1], the “Ratio CC50/EC50” value is given as 2.5. Moreover, the values for the EC50 (with Hepatitis C virus; in data set [5]) were 4.5 µg/mL (≈ 10.2 µM) and above 30 µg/mL, respectively. Further, the CC50 at 72 h in data set [2] amounted to 11.4 µg/mL (≈ 25.9 µM); in data set [4], 30 µg/mL (≈ 68.1 µM).

As to `Oc1ccc(-c2cccc(-c3c(-c4ccc(F)cc4)nc4ccccn34)c2)cc1`, the “Ratio CC50/EC50” value in data set [1] came out at 5.1. Also, in the data set with Hepatitis C virus, the EC50 worked out at 13.5 µg/mL (≈ 35.5 µM). In data set [2], the CC50 at 72 h was determined as 69.5 µg/mL (≈ 183 µM).

For the molecule `COc1ccccc1-c1nc2ccc(-c3ccsc3)nn2c1-c1cccc(-c2cccc(O)c2)c1`, the “Ratio CC50/EC50” value in data set [1] was determined as 20.8. The EC50 with Hepatitis C virus was 3.8 µg/mL (≈ 7.99 µM); in data set [5] it was above 100 µg/mL. The 50% cytotoxic concentration (CC50) at 72 h is 78.5 µg/mL (≈ 165 µM) in data set [2] and above 100 µg/mL in data set [4].

On to `Fc1ccc(-c2nc3ccccn3c2-c2cccc(-c3ccccc3)c2)cc1`, for which the “Ratio CC50/EC50” value in data set [1] came out at 1.7. The EC50 in the data set on Hepatitis C virus came to 34.9 µg/mL (≈ 95.8 µM). Besides, in data set [2], the 50% cytotoxic concentration (CC50) at 72 h is 60.4 µg/mL (≈ 166 µM).

`COc1ccccc1-c1nc2ccccn2c1-c1cccc(-c2cccc(O)c2)c1`: the “Ratio CC50/EC50” value in data set [1] was 11.4. Moreover, in the data set with Hepatitis C virus, the concentration for a half-maximal effect (EC50) was found to be 3.5 µg/mL (≈ 8.92 µM). Moreover, the CC50 at 72 h in data set [2] worked out at 40.3 µg/mL (≈ 103 µM).

For `CN1CCN(c2cccc(-c3c(-c4ccc(F)cc4)nc4ccccn34)c2)CC1`, the “Ratio CC50/EC50” value in data set [1] was 2.8. Besides, the concentration giving a half-maximal response (EC50) in the data set on Hepatitis C virus came out at 21.8 µg/mL (≈ 56.4 µM). Also, the CC50 at 72 h in data set [2] was determined as 60.1 µg/mL (≈ 156 µM).

Consider `CCOC(=O)c1nc2ccc(-c3ccsc3)cn2c1-c1cccc(-c2ccccc2)c1`, for which the “Ratio CC50/EC50” value in data set [1] is on record as above 2.2. Further, the concentration for a half-maximal effect (EC50) in the data set on Hepatitis C virus was 53.1 µg/mL (≈ 125 µM); in data set [5], above 67.7 µg/mL. Also, the CC50 at 72 h in data set [2] was above 118 µg/mL; in data set [4], 67.7 µg/mL (≈ 159 µM).

Regarding `CC(C)(C)c1nc2ccc(-c3ccsc3)nn2c1-c1cccc(-c2ccco2)c1`, the “Ratio CC50/EC50” value in data set [1] stood at 4.8. For the same molecule, the EC50 with Hepatitis C virus was 8.6 µg/mL (≈ 21.5 µM); in data set [5], above 100 µg/mL. Further, the results for the 50% cytotoxic concentration (CC50) at 72 h in data set [2] and in data set [4] were 41.3 µg/mL (≈ 103 µM) and above 100 µg/mL, respectively.

For the molecule `COc1ccccc1-c1nc2ccc(-c3ccsc3)nn2c1-c1cccc(-c2ccoc2)c1`, the “Ratio CC50/EC50” value in data set [1] stood at 1.4. The half-maximal effective concentration (EC50) was 11.1 µg/mL (≈ 24.7 µM) in the data set with Hepatitis C virus and above 100 µg/mL in data set [5]. Moreover, the CC50 at 72 h in data set [2] is 15.7 µg/mL (≈ 34.9 µM); in data set [4], above 100 µg/mL.
